In the library only some 1.3% were active in any assay of this set; here they are far more common.
Yeast growth inh = chemicals that inhibit yeast BB579 growth in restrictive medium (lifespan-shortening candidates); inhibition, % at 10 µM; S. cerevisiae BB579 growth, OD615, 48 h; actives 0.51% (n = 140,000); AID 804;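 active = inhibition above a set limit, 3 SD over the mean compound inhibition, cut at about 44% in these data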
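Assay system: S. cerevisiae DeaD strain BB579 yeast. Medium: CSMM-D restrictive synthetic medium containing dextrose (glucose). Times: 4 h cell preincubation, 48 h compound exposure, 30 °C humidified. Signal: OD615 turbidity measurement. Benchmarks: positive control amphotericin B 10 µg/mL.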
Yeast life ext = extends the lifespan of yeast; actives 0.68% (n = 130,000); S. cerevisiae growth with nicotinamide, OD615; deaD strain in restrictive glucose medium; inhibition of the nicotinamide effect, % at 10 µM;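 active = inhibition above a set limit, placed 3 SD over the median of all compounds, cut at about 26% in these data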;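 also: 0% = nicotinamide-treated wells and 100% = cells grown without nicotinamide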
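Assay system: DeaD-strain S. cerevisiae. Medium: CSMM-D glucose medium, restrictive. Reagent: nicotinamide, 1.5 mM, co-present with compound. Compound: 10 µM single point, 0.25% DMSO. Schedule: culture preincubation 4 h, compound exposure 48 h, both 30 °C. Detection: absorbance at 615 nm.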
sdo1 growth = compounds rescuing growth of sdo1-depleted yeast, bone marrow failure model | actives 0.21% (n = 140,000) | S. cerevisiae sdo1-depleted JHY4D growth rescue, OD600 30 h; active compounds read high; pdr5 snq2 efflux-pump mutant strain | z-score at 10 µM;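 active = z-score above 3 at both the 24 hr and the 30 hr optical density reads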;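 also: z-score against mean and SD of all compound wells on the same plate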
Efa HMGR inh = blocks class II HMG-CoA reductase of Enterococcus faecalis; purified E. faecalis HMGR, NADPH absorbance 340 nm kinetic; inhibition, % at 10 µM; actives 0.41% (n = 190,000); AID 1066;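 active = inhibition above a set limit, the median over all tested compounds plus 3 SD, cut at about 9.5% in these data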;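 also: enzyme runs in reverse so mevalonate oxidation gives rising NADPH absorbance; 0% = complete reaction with DMSO and 100% = background rate lacking mevalonate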
* hit, by the source's call; / = not tested or not shown.

SMILES | Yeast growth inh | Yeast life ext | sdo1 growth | Efa HMGR inh
CN(C)CCNC=C(C(=O)Nc1ccc(Cl)cc1Cl)C(=O)Nc1ccc(Cl)cc1Cl | 99* | -21 | -2.2 | 1
CC(=O)C1=C(C)N(Cc2ccccc2)C(=O)N[C@@H]1c1cccc(C(F)(F)F)c1 | -27 | 29* | 0.67 | -7
COc1ccc2c(c1)-c1nc(/N=C/c3c(O)ccc4ccccc34)sc1CC2 | -55 | 30* | -0.02 | -4
COc1ccc(N(C(=O)C(C)C)S(=O)(=O)c2cccc([N+](=O)[O-])c2)cc1 | / | / | / | -1
CCCCC[C@H](O)/C=C/[C@@H]1[C@@H](C/C=C\CCCC(=O)O)[C@@H](O)C[C@H]1O | -14 | 1 | 1.9 | -1
CCn1ncc(C2=NOC(C(=O)Nc3c(C)n(C)n(-c4ccccc4)c3=O)C2)c1C (centres undefined) | 48* | -11 | 0.28 | -2
COc1ccc(C(=O)NNC(=O)c2cccc(F)c2)cc1 | / | / | / | 0
CC(=O)NNC(=S)NCCc1ccccc1 | / | / | / | -4
O=C(c1ccc2c(Cl)c3c(nc2c1)CCCC3)N1CCN(c2ccc(F)cc2)CC1 | -31 | 12 | -1.2 | -2
CN(c1ccccc1)c1nc2ccsc2c(=O)s1 | -31 | 88* | -0.69 | -8
COc1ccc(C(=O)Nc2ccc(C(F)(F)F)n(C)c2=O)cc1 | -26 | -8 | 0.5 | 11*
N#Cc1c(C(F)(F)F)cc(=O)[nH]c1SCC(=O)O | / | / | / | 1
COC(=O)CSc1ncc(C#N)c(N)n1 | -12 | -1 | 0.37 | 63*
CCOC(=O)c1c(NC(=O)Cc2cccs2)sc(C(=O)NC2CCCCC2)c1C | -26 | -2 | 0.06 | -1
CCOC(=O)CCC(NC(=O)CC(=O)NC(CCC(=O)OCC)C(=O)OCC)C(=O)OCC (centres undefined) | / | / | / | 10*
Cc1cccc(N2CCN(C(=O)CCCSc3nc4ccccc4[nH]3)CC2)c1C | -42 | -9 | -1.3 | 0
CCOc1cc(NC(=O)c2ccccn2)c(OCC)cc1NC(=O)c1ccc(C)cc1 | / | / | / | 13*
C=CCO/N=C/C1C(=O)CC(C)(C)CC1=O | -12 | 39* | 0.07 | -7
O=C(Nc1ccccc1)n1ccc(-c2ccc(-n3ccnc3)cc2)n1 | / | / | / | -4
COc1cc(C(=O)OC2CSCC2NC(=O)c2ccccc2)cc(OC)c1OC (centres undefined) | / | / | / | -4
Cn1c(CN2CCCC2)c(C#N)c2ccccc21 | / | / | / | 15*
CCc1ccc2c(c1)C1(NN=C(c3cccc4ccccc34)S1)C(=O)N2 (centres undefined) | 66* | / | -0.7 | 0
N#C/C(=C\c1cccnc1)C(=O)NC1CCCCC1 | -18 | 32* | -0.63 | 0
CC1CCCC(C)N1C(=O)CSc1nnc(COc2cccc3cccnc23)o1 (centres undefined) | / | / | / | 0
COC(=O)c1cc(O)c(O)c(O)c1 | -44 | 4 | 0.37 | 5
SMILES | Yeast growth inh | Yeast life ext | sdo1 growth | Efa HMGR inh
CC(C)N1CCN(Cc2coc3ccccc3c2=O)CC1CCO (centres undefined) | / | / | / | -3
CC(=O)NC(c1cccs1)c1cc([N+](=O)[O-])c2cccnc2c1O (centres undefined) | 80* | -4 | -0.8 | -5
Fc1ccc(C2=NN(c3ccccc3)C(c3ccco3)C2)cc1 (centres undefined) | / | / | / | 13*
Cc1ccc(C)c(N=Cc2ccc(-c3ccc([N+](=O)[O-])cc3)o2)c1 | / | / | / | 16*
O=C1CC(N2CCN(c3nc4ccccc4s3)CC2)C(=O)N1Cc1cccs1 (centres undefined) | 98* | -26 | -2.8 | 0
O=C(CCn1c(=O)oc2ccccc21)NCc1cccs1 | -26 | / | -0.05 | 13*
C=CCNC(=S)Nc1cccc2[nH]ncc12 | / | / | / | -3
CCCC1COC(Cn2cncn2)(c2ccc(C)cc2)O1 (centres undefined) | 94* | -20 | -2.6 | -5
Cc1c(NC(=O)C(=O)/C=C(\O)c2ccc(Cl)cc2)c(=O)n(-c2ccccc2)n1C | -41 | 79* | 0.79 | -3
C/C(N)=C(/C#N)C(=O)CSc1nc(C2CCCCC2)n(-c2ccccc2)n1 | 13 | 59* | -1.6 | 1
c1ccc(SCCc2ccncc2)cc1 | -40 | 11 | 0.29 | -5
CCN1CNC(=S)N(Cc2ccccc2)C1 | 4 | -1 | -0.33 | 0
Cc1nc2sc3c(c2c(=O)o1)CC(C)(C)OC3 | -16 | 32* | 2.4 | -1
Cc1cccc(/C(N)=N/OC(=O)c2ccc(F)cc2)c1 | 95* | -10 | -2.5 | 1
CSC1=C(C#N)C(c2ccccc2Cl)C2=C(N1)c1ccccc1C2=O (centres undefined) | -21 | 28* | -0.55 | 1
CCCOc1ccc(-c2nnn(CC(=O)N3CCC(C)CC3)n2)cc1 | -34 | -5 | 0.27 | -5
COc1cc(C(=O)NCC2CCCO2)cc(OC)c1OC (centres undefined) | -28 | / | 2.3 | -5
Cc1ccccc1-n1nnnc1SCC(N)=O | 8 | -6 | 0.42 | -10
COC(=O)c1sc2nc(-c3ccco3)ccc2c1N | 5 | -24 | 1.4 | -2
C/C(=N/NC(=O)CNC(=O)c1ccccn1)c1ccccc1 | -21 | 0 | 0.55 | -12
COCC(C)n1c(SCC(=O)c2cc(C)n(C)c2C)nc2ccccc2c1=O (centres undefined) | / | / | / | -2
CCN1C(=O)/C(=C/N(C)C)c2ccccc21 | -41 | 2 | 0.27 | 1
COc1cccc(OC)c1C(=O)N1CCN=C1SCc1cccnc1 | -30 | -3 | 0.97 | -5
c1ccc(-c2c3ccccc3nc3[nH]c4ccccc4c23)cc1 | -40 | -4 | -1.1 | -6
CCOc1ccc(C(=O)NCC2CCCO2)cc1OCC (centres undefined) | / | / | / | 13*
SMILES | Yeast growth inh | Yeast life ext | sdo1 growth | Efa HMGR inh
COc1ccc(N=C2S/C(=C\c3ccc(OCC(=O)O)cc3)C(=O)N2CCc2c[nH]c3ccccc23)cc1 | / | / | / | 10*
Cc1ccc[n+](CC(=O)c2cc3ccccc3oc2=O)c1 | -26 | 36* | 0.78 | 0
CCC1=C/C(=C/c2sc3ccccc3[n+]2CC)CC(C)(C)C1 | / | / | / | 0
CCOc1ccc(-c2nnn(CC(=O)N3CCCC(C)C3)n2)cc1 (centres undefined) | / | / | / | 13*
CN1CCN(CCCNC(=O)c2nnc(Cc3c(F)cccc3Cl)o2)CC1 | -22 | -3 | 0.34 | 10*
Nc1ccccc1SC1CC(=O)N(Cc2ccccc2)C1=O (centres undefined) | / | / | / | -3
COC(=O)[C@@H](NC(=O)O[C@@H]1C(=O)c2cc(Br)ccc2O[C@H]1c1cccc(OC)c1)C(C)C | -7 | 6 | -0.58 | -6
Cc1cc(N=Cc2c(O)ccc3cc(Br)ccc23)no1 | 41 | 21 | -0.94 | 3
O=S1(=O)CC=C(CSC(=S)NC2CCS(=O)(=O)C2)C1 (centres undefined) | / | / | / | 15*
O=C1CC(c2cccc(Cl)c2)CC(O)=C1C=Nc1cccc(Cl)c1 (centres undefined) | -40 | 29* | -1.5 | 4
